Test results from article PMC5844832 (Bioorganic & medicinal chemistry, 2017).
*: point of attachment. FITC = O=C1OC2(c3ccc(O)cc3Oc3cc(O)ccc32)c2ccc(NC(=S)*)cc21; βAla = NCCC(=O)O

Columns and labels:
HOIL-UBL = target: T1, HOIL-UBL (Homo sapiens, UniProt Q9BYM8); test: Native gel shift assay; type: binding; conditions: 2.5 μM FITC peptide, 50 μg/mL protein, 1 h 37 °C, hrCNE
T1 sequence (Q9BYM8 37-128): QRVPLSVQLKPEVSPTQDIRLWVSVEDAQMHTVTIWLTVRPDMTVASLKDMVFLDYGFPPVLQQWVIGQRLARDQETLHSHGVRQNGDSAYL
Outline: (§1)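 Recombinant protein, expressed in Rosetta (DE3) E. coli, was mixed at 50 μg/mL with 2.5 μM FITC-peptide in 1X ubiquitylation buffer, with or without 20 μM unlabelled peptide competitor. Mixtures were incubated 1 h at 37 °C and resolved on 5% acrylamide native gels (bis-Tris, pH 7.0; Tricine/imidazole/deoxycholate cathode buffer) at […] for 4–5 h at 4 °C. Fluorescent bands were imaged, with protein-only lanes as controls.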

Petit-LUBAC = target: T2, Petit-LUBAC (Homo sapiens, UniProt Q96EP0+Q9BYM8); test: Native gel shift assay; type: binding; conditions: 2.5 μM FITC peptide, 50 μg/mL protein, 1 h 37 °C, hrCNE
T2 sequence (Q96EP0 474-1072): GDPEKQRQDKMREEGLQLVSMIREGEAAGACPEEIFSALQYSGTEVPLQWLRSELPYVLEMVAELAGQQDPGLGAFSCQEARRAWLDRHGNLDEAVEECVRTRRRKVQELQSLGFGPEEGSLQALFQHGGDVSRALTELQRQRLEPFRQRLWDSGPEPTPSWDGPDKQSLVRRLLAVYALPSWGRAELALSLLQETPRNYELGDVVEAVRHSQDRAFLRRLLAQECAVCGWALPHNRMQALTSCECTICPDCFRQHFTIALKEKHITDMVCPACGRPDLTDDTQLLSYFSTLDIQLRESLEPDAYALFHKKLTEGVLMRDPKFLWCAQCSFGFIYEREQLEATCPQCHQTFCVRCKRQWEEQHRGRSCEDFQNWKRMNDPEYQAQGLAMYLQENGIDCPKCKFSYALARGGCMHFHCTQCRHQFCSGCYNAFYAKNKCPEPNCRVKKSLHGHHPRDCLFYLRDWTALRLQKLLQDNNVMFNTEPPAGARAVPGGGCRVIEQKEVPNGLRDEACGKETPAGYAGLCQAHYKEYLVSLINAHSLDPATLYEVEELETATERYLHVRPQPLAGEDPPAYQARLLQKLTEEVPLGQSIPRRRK
T2 sequence (Q9BYM8 1-191): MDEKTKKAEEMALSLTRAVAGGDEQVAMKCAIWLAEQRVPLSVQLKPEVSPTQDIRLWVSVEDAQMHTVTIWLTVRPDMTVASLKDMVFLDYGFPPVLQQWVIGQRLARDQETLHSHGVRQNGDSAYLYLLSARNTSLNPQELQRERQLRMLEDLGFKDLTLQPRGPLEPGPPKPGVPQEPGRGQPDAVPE
Outline: as §1

HOIP-UBA = target: T3, HOIP-UBA (Homo sapiens, UniProt Q96EP0); test: Native gel shift assay; type: binding; conditions: 2.5 μM FITC peptide, 50 μg/mL protein, 1 h 37 °C, hrCNE
T3 sequence (Q96EP0 480-636): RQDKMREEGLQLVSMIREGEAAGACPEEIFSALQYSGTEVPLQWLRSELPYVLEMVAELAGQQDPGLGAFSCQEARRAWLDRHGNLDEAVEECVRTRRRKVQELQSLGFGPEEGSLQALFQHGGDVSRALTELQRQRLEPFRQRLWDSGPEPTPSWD

His6-HOIL-UBL = target: T4, His6-HOIL-UBL (human, UniProt Q9BYM8-1 37-137); test: SPR
T4 sequence: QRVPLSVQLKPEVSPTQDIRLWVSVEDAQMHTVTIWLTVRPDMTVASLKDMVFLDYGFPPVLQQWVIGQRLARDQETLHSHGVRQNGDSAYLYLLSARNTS

GST-HOIP-UBA = target: T5, GST-HOIP-UBA (human, UniProt Q96EP0 480-636); test: SPR
T5 sequence: T3 sequence (Q96EP0 480-636)

[1] = target: T6, Petit-LUBAC (truncated sub-complex of LUBAC: HOIL-1L 1-191 and HOIP 474-1072) (human, UniProt Q9BYM8-1 1-191; Q96EP0 474-1072); test: native gel or EMSA
T6 sequence (looked up) 1: T2 sequence (Q9BYM8 1-191)
T6 sequence (looked up) 2: T2 sequence (Q96EP0 474-1072)

[2] = target: T7, HOIP residues 474-1072 (the HOIP chain of Petit-LUBAC) (human, UniProt Q96EP0 474-1072); test: native gel or EMSA
T7 sequence (looked up): T2 sequence (Q96EP0 474-1072)

Question: “1: unstapled peptide based on 22-amino acid region of HOIP-UBA (residues 606-627) ({Ac-βAla}-SRALTELQRQRLEPFRQRLWDS-NH2) [Compound 1]” was tested. Which “Gel shift of FITC-labelled peptide with HOIL-UBL” value (HOIL-UBL) did it give?
Answer: The value was “no shift was observed”.

Question: What about the “Gel shift of FITC-labelled peptide with Petit-LUBAC” value (Petit-LUBAC) of the same molecule?
Answer: Its value is “higher shifted molecular weight”.

Question: What about the “Gel shift of FITC-labelled peptide with HOIP-UBA” value (HOIP-UBA) of the same molecule?
Answer: Its value is “a shift similar to the one observed with Petit-LUBAC was observed”.

Question: For {Ac-βAla}-SRALTELQRQRLEGFRQRLWDS-NH2 (peptide, UniProt Q96EP0 606-627, looked up) [P2G WT (5), unstapled HOIP peptide with proline-to-glycine substitution], which Kd (His6-HOIL-UBL) is on record?
Answer: Its Kd is 97.3 µM.

Question: And the Kd (GST-HOIP-UBA)?
Answer: The Kd was 81.4 µM.

Question: Does {FITC-βAla}-SRALTELQRQRLEPFRQRLWDS-NH2 (peptide, UniProt Q96EP0 606-627, looked up) [FITC labeled HOIP WT (1) peptide] bind [1]?
Answer: Result: binds

B1: HOIL-1L residues 1-191 (the HOIL chain of Petit-LUBAC) (domain or fragment, human, UniProt Q9BYM8-1 1-191, looked up)
chain: T2 sequence (Q9BYM8 1-191)
Question: Does B1 bind [2]?
Answer: Result: binds

B2: N-P2G (6), N-stapled P2G HOIP peptide (peptide)
chain: SRALTELQRQRLEGFRQRLWDS
modifications: N-terminal β-alanine; N-terminal acetyl; hydrocarbon staple between two cross-linking amino acids in the N-terminal (α8) helix
Question: With B2 as the molecule, how does the Kd (GST-HOIP-UBA) read?
Answer: The Kd was 4.28 µM.
